Consider 4 compounds from paper PMC8719016 (iScience, 2021).

Data set [1] has as its system human red blood cells. To be noted: ref Edwards et al., 2016; cited from earlier work.
Data set [2] relates to E. coli KS272, HM130 and HM130 with trypsin protease. Description: MBC with and without protease activity. It is filed as cell-based, Escherichia coli. To be noted: KS272, HM130, HM130 with 160 ng/mL trypsin protease, MH media. The procedure, abridged: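 E. coli KS272 (parent) and HM130 (cell envelope proteases deleted) are grown overnight at 37°C. Trypsin, where used, is added to the diluted cells at twice the final concentration. Test compound is taken from 256 µg/mL through 2-fold serial dilutions in triplicate, 5 × 10^5 cells/mL final, for 18–24 h at 37°C.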

The next data set relates to A. baumannii AB5075. Description: Isolation of resistant mutants by subinhibitory serial passage. The format is cell-based, Acinetobacter baumannii. To be noted: subinhibitory serial passage in liquid media over two weeks.
Data set [3] relates to A. baumannii AB5075 knockout or overexpression strains. Description: MIC against knockout or overexpression strains of upregulated genes. The format is cell-based, Acinetobacter baumannii. To be noted: all the upregulated genes tested (Table S1: fold change MIC 1 for each). The procedure, abridged: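 Genes for overexpression are cloned via EcoRI/SalI into pMMBEH67 TetR, electroporated into AB5075 and selected on LB with 10 µg/mL tetracycline. […] The MIC is the lowest concentration with no visible growth, by eye, median of triplicates.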

Data set [4] deals with human red blood cells. Description: Hemolysis. It is filed as cell-based. To be noted: 2-fold serial dilutions, compared with 1% Triton X-100 (100%); n = 3.
A short description of data set [5]: MBC of β-AMPs with and without 40% human serum. The format is cell-based. To be noted: MH vs MH with 40% human serum; strain not given. Put shortly:
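Broth microdilution is run in MH with or without human serum, which is added to the cell suspension at twice the final level. Test compound is taken from 256 µg/mL through 2-fold serial dilutions in triplicate, with 5 × 10^5 cells/mL final, for 18–24 h at 37°C. 5 µL per well is plated on LB agar for 18 h at 37°C. MBC is the lowest concentration with zero growth, median of triplicates.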

The nature of a further data set: Solubility in water. To be noted: lyophilized peptides resuspended in water at 10 mg/mL. The format is physicochemical.

Peptide text beside a SMILES is read from it.

Turning to “GSKKPVPIIYCNRRTGKCQRM (disulfide) [Thanatin]”, in the data set with human red blood cells [1], the Hemolysis previously reported result is on record as “very low hemolysis”.

For the compound `CC[C@H](C)[C@H](NC(=O)[C@H](CCCCN)NC(=O)[C@@H](NC(=O)[C@H](CC(N)=O)NC(=O)[C@H](C)NC(=O)[C@H](CCCNC(=N)N)NC(=O)[C@H](CCCNC(=N)N)NC(=O)[C@H](CC(N)=O)NC(=O)[C@H](CCCNC(=N)N)NC(=O)[C@H](CCCNC(=N)N)NC(=O)[C@H](C)NC(=O)[C@@H](NC(=O)[C@H](CO)NC(=O)[C@@H](NC(=O)[C@@H](NC(=O)[C@H](CS)NC(=O)[C@H](CCCCN)NC(=O)[C@@H](N)CCCNC(=N)N)C(C)C)[C@@H](C)CC)C(C)C)[C@@H](C)CC)C(=O)N[C@@H](CC(C)C)C(=O)N[C@@H](CS)C(=O)N[C@@H](CC(N)=O)C(N)=O` [Symbah-1] (H-RKCVISVARRNRRANIKILCN-NH2; N-terminus assumed), the “Change of MBC under each of the conditions tested” value in data set [2] was ≤ 2 fold. Besides, in the data set with A. baumannii AB5075, the “Isolation of resistant mutants” value was “no isolates with improved resistance”. For the same compound, the “Effect of gene knockout or overexpression on MIC” value in data set [3] is “no clear effect on MIC”. Further, the “Percent hemolysis of serial dilutions” value with human red blood cells [4] is “very low hemolysis relative to protegrin-1 and tachyplesin-1”. Besides, the “Loss of activity (MBC) when 40% human serum was added” value in data set [5] is 8 fold.

Turning to “RGGRLCYCRRRFCVCVGR--- (bicyclic or more) [protegrin-1, reference compound]”, the “Loss of activity (MBC) when 40% human serum was added” value in data set [5] is listed as “no change”.

For the compound RKCVILCAR-NRRA-CVILCR [SBH-19], in the data set “Solubility in water”, the Solubility in water result is reported as “insoluble in water”.
